# This is a sample that favours compounds with a hit; in the whole collection about 4.1% have one here.
# ROMK primary = modulators of human ROMK potassium channel. hit rate 2% among 130,000. B-score at 10 µM. P48048. Tet-inducible ROMK, thallium flux fluorescence; actives lie on both sides;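 active = signal ratio slope over the read window, or its plate-corrected B-score, at least 3 SD from the plate mean, either direction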;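 note: B-score of the F/F0 ratio slope over 7 to 12 s after thallium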
# DTT redox prof = compounds producing H2O2 with reducing agent – biochemical, NIH compound library profiling, artefact control for MLSCN library redox annotation, primary screen | DTT-dependent redox cycling H2O2, phenol red/HRP absorbance; 100% = 100 µM peroxide control, 0% = buffer | activation, % at 10 µM | hit rate 0.03% among 200,000 | AID 878;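 active = activation of at least 50% relative to the plate's high and low controls in the primary single-dose screen; inactive = activation below 50%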;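 note: compound incubated with DTT at 0.8 mM final as the reducing agent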
# Autophagy mod = autophagy modulation, high-content screen. MEF GFP-LC3 puncta imaging; test concentration mostly 10 µM. calls only at 10 µM (by protocol). hit rate 0.98% among 190,000;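 active = percentage of spot-positive cells more than 3 SD above its plate mean, without a fluorescence outlier flag or 80% toxicity; inconclusive = no clear call, values can overlap the other calls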
# Dynein transport = dynein cargo transport inhibition. 3617.4 mouse cells, GR-EGFP nuclear translocation imaging; test concentration mostly 20 µM; stimulated with dexamethasone, 1 µM; stronger effect = lower value. z-score, hits read low. hit rate 0.47% among 220,000. AID 1381;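 active = plate z-score of nuclear minus cytoplasmic receptor signal below a set negative limit, without overly bright fluorescence or cell loss, cut at about -3.5 in these data, passing the limit was not always enough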;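 note: z-score of nuclear minus cytoplasmic ring GR-EGFP intensity difference per well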
#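 medium = tetracycline-free induction medium containing charcoal-stripped FBS | probe or stimulus = dexamethasone, 1.0 µM final | timing = 48 h induction, then 1 h compound, then 30 min agonist, 37 °C | detection = automated 10x imaging of fixed Hoechst-stained cells | read-out basis = nuclear versus cytoplasmic GR-EGFP signal, averaged per well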
# Cl transport mod = KCC2 (human) Cl- transport modulation; Q9H2X9; KCC2 cells, thallium flux FluoZin-2 fluorescence; B-score of Tl+ flux slope (higher = more flux/activation; lower = inhibition) at 10 µM; hit rate 2.2% among 190,000; AID 1456;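 active = thallium flux slope and its plate-corrected score both differing from the plate sample mean at a set confidence after two filtering rounds, in either direction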;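 note: slope of fluorescence scaled to starting intensity during 10 to 20 s after thallium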
# ROMK retest = confirmation of human ROMK potassium channel modulators; shares compounds with ROMK primary; ROMK thallium flux, fluorescence ratio; stronger effect = lower value; normalized thallium flux (F/F0 slope) at 10 µM; hit rate 54% among 3,000; AID 1917;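 active = Flux at 10 µM at least 3 SD below or above vehicle control mean in one or both replicates; inconclusive = no clear call, values can overlap the other calls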
# Hits are given with their value; . = inactive; ? = inconclusive; / = no result given; + = active, no number.
SMILES,ROMK primary,DTT redox prof,Autophagy mod,Dynein transport,Cl transport mod,ROMK retest
COC(=O)[C@@]1(Cc2ccc(F)cc2)[C@H]2c3cc(C(=O)N(C)C)n(CCc4ccc(OC)c(Br)c4)c3C[C@H]2CN1C(=O)c1ccccc1,-3.8,.,.,.,.,0.056
CCCCc1ccc(NC(=S)N2CCCC(C)C2)cc1 (stereo unspecified),.,.,.,.,.,/
CCCCCCCCC[n+]1cccc2c3ccccc3ccc21,-5.7,.,.,.,/,0.042
CCOC(=O)c1ccc(NC(=O)c2ccc(NS(C)(=O)=O)cc2)cc1,.,.,.,.,/,/
COc1ccc(CCN2C(=O)CSC2=Nc2ccc(C)cc2C)cc1OC,.,/,/,.,.,/
COc1cccc(NC(=O)N2CCC(n3nnc4ccccc43)CC2)c1,.,.,.,.,.,/
Oc1ccccc1-c1nc(NCCN2CCOCC2)c2ccccc2n1,-3.7,.,.,.,/,.
CC(=O)N(/N=C1\Sc2ccccc2C1=O)c1ccc(C)cc1C,/,.,.,.,.,/
COc1cc(CNC2CCCC2)cc(Cl)c1OCc1ccc(F)cc1,/,.,.,.,/,/
Cc1cc(C)nc(N/N=C/C2=C(N3CCOCC3)C(=C/c3ccccc3)/CC2)n1,.,.,.,.,.,/
C/C(CCc1ccccc1)=N\NC(=O)C(=O)Nc1cccc(Cl)c1,.,.,.,.,.,/
CCOC(=O)c1cn(CC(=O)Nc2ccc(OC)cc2OC)nn1,.,.,.,.,.,/
C=CCCC(=O)Nc1ccc(Br)cn1,2.5,.,.,.,/,.
O=C(Nc1ccc(F)cc1)Nc1nnc(-c2ccncc2)s1,-2.1,.,.,.,.,.
O=S1(=O)CCN(Cc2cccc(C(F)(F)F)c2)CC1,.,.,.,.,.,/
COC(=O)c1ccc2c(c1)C(C)(C)C(/C=C/c1ccc(OC)c(OC)c1OC)=[N+]2C,/,.,+,.,.,0.058
CCCCOC(=O)Nc1cc(C(=O)OC)ccc1C(=O)OC,3.8,.,.,.,.,.
CN(Cc1ccccc1)Cc1nc2c(c(=O)n(C)c(=O)n2C)n1CCCc1ccccc1,-3.6,.,.,.,.,0.065
O=C(Cc1cn(Cc2cccc(Cl)c2)c2ccccc12)N1CCCC1,-3.2,.,.,.,.,0.059
Cc1cc(C)c(OCC(=O)N(Cc2ccc(N(C)C)cc2)C2CCS(=O)(=O)C2)c(C)c1 (stereo unspecified),/,/,/,.,.,/
Cc1ccc(-n2nnc3c(=O)n(CC(=O)OCc4ccccc4)cnc32)cc1,/,.,/,.,.,/
COc1ccccc1CNCC(O)Cn1c2ccccc2c2ccccc21 (stereo unspecified),-3.2,.,.,.,.,0.061
O=c1cc(N2CCCCCC2)[nH]c(=O)n1-c1ccccc1Cl,.,.,.,.,.,/
COc1ccc(C(C)=O)cc1CN1C(=O)NC2(CCCCC2)C1=O,2,.,.,.,.,.
N/C(=N\OC(=O)c1ccc(Cl)c([N+](=O)[O-])c1)c1ccccn1,-3.8,.,.,.,.,.
SMILES,ROMK primary,DTT redox prof,Autophagy mod,Dynein transport,Cl transport mod,ROMK retest
C=CCOc1ccc(/C=N/NC(=O)C(=O)Nc2ccccn2)cc1OC,.,.,.,.,.,/
CCC(C)(C)n1nnnc1C(c1ccc2ncccc2c1)N1CCN(c2ccc(O)cc2)CC1 (stereo unspecified),/,/,/,.,.,/
CC(CNS(=O)(=O)c1ccccc1)(c1ccccc1)N1CCCCC1 (stereo unspecified),/,/,/,.,.,/
COCCNC(=S)Nc1ccc2[nH]c(=O)[nH]c2c1,1.8,.,.,.,.,.
Cc1nc(=S)n(-c2ccccc2)[nH]1,/,.,.,.,.,/
Cc1cc(N/N=C/c2ccccc2O)nc(-c2ccccc2O)n1,.,.,.,.,.,/
CC1CCCCC1NC(=O)CN1CCN(Cc2ccccc2Cl)C1=O (stereo unspecified),.,.,.,.,.,/
O=C(CN1CCN(Cc2ccccc2Cl)C1=O)NC1CCCCCCC1,-2.6,.,.,.,/,0.057
Clc1ccccc1-c1nnc2sc(-c3ccccn3)nn12,/,.,.,.,.,.
N#C/C(=C\c1ccccn1)c1nc2ccccc2s1,-5.7,.,.,.,.,0.032
CC1=CC(C)(C)N(C(=O)CNC2CCCCC2)c2cc(C)ccc21,-7.1,.,.,.,.,0.051
CCOC(=O)c1cnc(-c2ccccc2)[nH]c1=O,/,.,.,.,.,/
CC(C)(C)OC(=O)C(Cl)(C(=O)OC(C)(C)C)c1ccc2nnnn2n1,.,.,.,.,.,0.064
COc1ccc(C)cc1NC(=O)NCc1ccc(F)cc1,.,.,.,.,.,/
O=C(O)CCCCCCCCCCP(=O)(c1ccccc1)c1ccccc1,.,/,/,.,.,/
Cc1cc(C)cc(C(=O)Nc2ccc(NC(=O)Cc3ccccc3)cc2)c1,.,.,.,.,.,/
CCCCNC(=O)CN1C(=O)c2cccc(N)c2C1=O,.,.,.,.,.,0.055
COc1cc(/C=C(\C#N)C(=O)c2c[nH]c3ccccc23)cc(OC)c1O,-5.58,.,.,.,.,0.0407
CN1CCN(C=Nc2nc3ccccc3nc2N2CCCC2)CC1,.,.,.,.,.,/
N#C/C(=N\Nc1cccc2ccccc12)c1nnc2n1CCCCC2,/,.,.,.,.,0.059
O=S(=O)(Nc1nc2ccccc2nc1N1CCc2ccccc2C1)c1ccc(Cl)cc1,/,.,.,.,.,/
COc1ccc(C(=O)c2sc3nc(-c4ccccc4)ccc3c2N)cc1OC,.,.,.,.,.,/
CN1c2ccccc2C(C)(C)C12C=Nc1c(ccc3ccccc13)O2 (stereo unspecified),/,.,.,.,.,/
O=c1[nH]c(=O)n(Cc2ccco2)c2c1C(C(F)(F)F)(C(F)(F)F)N=C(CCC1CCCCC1)N2,/,.,.,.,.,/
COc1ccc(S(=O)(=O)c2cnc3ccc(OC)cc3c2N2CCC3(CC2)OCCO3)cc1,/,.,.,.,.,0.05
SMILES,ROMK primary,DTT redox prof,Autophagy mod,Dynein transport,Cl transport mod,ROMK retest
Cc1ccc(S(=O)(=O)N2CCCC2)cc1[N+](=O)[O-],.,.,.,.,.,/
Cc1cc(C)c2c(N)c(C(=O)N/N=C/c3ccccc3)sc2n1,.,/,/,.,.,/
CN(CCN1CCOCC1)Cc1nc(-c2ccccc2)no1,.,.,.,.,.,/
c1cncc(-c2nc(N3CCCCCC3)c3ccccc3n2)c1,.,.,.,.,.,/
COc1ccc(C2=CC(c3ccc(C)cc3)n3nnnc3N2)cc1 (stereo unspecified),-4.4,.,.,.,/,?
COc1ccc(-n2c3c(c(=O)[nH]c2=O)C(NS(=O)(=O)c2ccc(Cl)cc2)(C(F)(F)F)C(=O)N3)cc1 (stereo unspecified),.,/,/,.,.,/
Cc1ccc(-c2c[n+](CC(=O)Nc3nc(-c4ccccc4)cs3)c3n2CCC3)cc1,-4.62,/,/,.,.,0.0597
